Reference: ChEMBL document CHEMBL5030540 (J Med Chem, 2021)
Active and inactive are the calls of the source. The rule behind the calls is not given here.

Legend:
Mu-type opioid receptor [1] = biological target: T1, Mu-type opioid receptor (Homo sapiens, UniProt P35372); assay: Agonist activity at human MOR expressed in HEK293T cells assessed as inhibition of forskolin-stimulated cAMP accumulation incubated for 30 mins by Glo-sensor cAMP assay; format: functional, cell-based
In short: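 HEK293T cells transiently co-transfected with human MOR and a luciferase-based cAMP biosensor. Gαi-mediated cAMP inhibition read by luminescence. EC50 given as pEC50 ± SEM, triplicate runs.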

Mu-type opioid receptor [2] = biological target: T1, Mu-type opioid receptor; assay: Agonist activity at human MOR expressed in HEK-293T cells assessed as inhibition of forskolin-stimulated cAMP accumulation incubated for 30 mins by Glo-sensor cAMP assay relative to DAMGO; format: functional, cell-based; details: HEK293T
In short: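 HEK293T cells transiently co-transfected with human MOR and a luciferase-based cAMP biosensor. Gαi-mediated cAMP inhibition read by luminescence. […] EC50 given as pEC50 ± SEM, triplicate runs.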

Mu-type opioid receptor [3] = biological target: T1, Mu-type opioid receptor; assay: Agonist activity at human MOR receptor expressed in HTLA cells co-expressing TEV-fused-beta-arrestin2 assessed as induction of beta-arrestin2 recruitment by Tango assay relative to DAMGO; format: functional, cell-based
In short: (§1)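 HTLA cells expressing TEV-fused β-arrestin2 transiently transfected with a human MOR Tango construct. β-arrestin2 recruitment measured. […] Mean pEC50 ± SEM and Emax% ± SEM from triplicate runs.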

Mu-type opioid receptor [4] = biological target: T1, Mu-type opioid receptor; assay: Agonist activity at human MOR receptor expressed in HTLA cells co-expressing TEV-fused-beta-arrestin2 assessed as induction of beta-arrestin2 recruitment by Tango assay; format: functional, cell-based; in short: as §1
Mu-type opioid receptor [5] = biological target: T1, Mu-type opioid receptor; assay: Agonist activity at human MOR expressed in CHO-K1 cells co-expressing beta-arrestin2 assessed as beta-arrestin2 EFC recruitment measured after 90 mins by PathHunter assay; format: functional, cell-based
In short: (§2)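 CHO-K1 cells stably expressing human μOR grown to confluency and seeded overnight at 37 °C, 5% CO2. 5× dilution series of compound in Opti-MEM added for 90 min at 37 °C. Detection reagent then added for 60 min at room temperature in the dark, and chemiluminescence read.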

Mu-type opioid receptor [6] = biological target: T1, Mu-type opioid receptor; assay: Agonist activity at human MOR expressed in CHO-K1 cells co-expressing beta-arrestin2 assessed as beta-arrestin2 EFC recruitment measured after 90 mins by PathHunter assay relative to control; format: functional, cell-based; in short: as §2
Mu-type opioid receptor [7] = biological target: T1, Mu-type opioid receptor; assay: Partial agonist activity at human MOR expressed in HEK293T cells co-expressing Galpha-RLuc8:Gbeta:Ggamma-GFP2 assessed as maximal Gi-1 activation measured after 15 mins by BRET assay relative to control; format: functional, cell-based; details: filed as partial agonist
[8] = biological target: GABA-A receptor; anion channel (Rattus norvegicus) (UniProt O09028+P15431+P18506+P18508+P19969+P20236+P23574+P23576+P28471+P28473+P30191+P62813+P63079+P63138+Q91ZM7+Q9ES14); assay: Partial agonist activity at GABAA receptor in rat brain slice assessed as induction of receptor-mediated inhibitory postsynaptic current at 10 uM by Whole cell electrophysiology; format: tissue-based; details: filed as partial agonist
In short: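 Horizontal VTA slices (200 μm) from male Sprague–Dawley rats. Whole-cell voltage clamp at −70 mV, 33 °C, KCl internal. GABAA IPSCs isolated with 10 μM DNQX and evoked by paired pulses every 10 s. Drug (10 μM) bath applied. Mean IPSC amplitude at minutes 4–7 of drug compared with the 4 min baseline.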

[9] = biological target: Voltage-dependent L-type calcium channel subunit alpha-1C (Rattus norvegicus, UniProt P22002); assay: Displacement of [3H]Diltiazem from Cav1.2 in rat brain at 10 uM incubated for 120 mins by radiometric scintillation counting analysis; format: tissue-based; details: 2 h
Chain of Voltage-dependent L-type calcium channel subunit alpha-1C (P22002 whole entry): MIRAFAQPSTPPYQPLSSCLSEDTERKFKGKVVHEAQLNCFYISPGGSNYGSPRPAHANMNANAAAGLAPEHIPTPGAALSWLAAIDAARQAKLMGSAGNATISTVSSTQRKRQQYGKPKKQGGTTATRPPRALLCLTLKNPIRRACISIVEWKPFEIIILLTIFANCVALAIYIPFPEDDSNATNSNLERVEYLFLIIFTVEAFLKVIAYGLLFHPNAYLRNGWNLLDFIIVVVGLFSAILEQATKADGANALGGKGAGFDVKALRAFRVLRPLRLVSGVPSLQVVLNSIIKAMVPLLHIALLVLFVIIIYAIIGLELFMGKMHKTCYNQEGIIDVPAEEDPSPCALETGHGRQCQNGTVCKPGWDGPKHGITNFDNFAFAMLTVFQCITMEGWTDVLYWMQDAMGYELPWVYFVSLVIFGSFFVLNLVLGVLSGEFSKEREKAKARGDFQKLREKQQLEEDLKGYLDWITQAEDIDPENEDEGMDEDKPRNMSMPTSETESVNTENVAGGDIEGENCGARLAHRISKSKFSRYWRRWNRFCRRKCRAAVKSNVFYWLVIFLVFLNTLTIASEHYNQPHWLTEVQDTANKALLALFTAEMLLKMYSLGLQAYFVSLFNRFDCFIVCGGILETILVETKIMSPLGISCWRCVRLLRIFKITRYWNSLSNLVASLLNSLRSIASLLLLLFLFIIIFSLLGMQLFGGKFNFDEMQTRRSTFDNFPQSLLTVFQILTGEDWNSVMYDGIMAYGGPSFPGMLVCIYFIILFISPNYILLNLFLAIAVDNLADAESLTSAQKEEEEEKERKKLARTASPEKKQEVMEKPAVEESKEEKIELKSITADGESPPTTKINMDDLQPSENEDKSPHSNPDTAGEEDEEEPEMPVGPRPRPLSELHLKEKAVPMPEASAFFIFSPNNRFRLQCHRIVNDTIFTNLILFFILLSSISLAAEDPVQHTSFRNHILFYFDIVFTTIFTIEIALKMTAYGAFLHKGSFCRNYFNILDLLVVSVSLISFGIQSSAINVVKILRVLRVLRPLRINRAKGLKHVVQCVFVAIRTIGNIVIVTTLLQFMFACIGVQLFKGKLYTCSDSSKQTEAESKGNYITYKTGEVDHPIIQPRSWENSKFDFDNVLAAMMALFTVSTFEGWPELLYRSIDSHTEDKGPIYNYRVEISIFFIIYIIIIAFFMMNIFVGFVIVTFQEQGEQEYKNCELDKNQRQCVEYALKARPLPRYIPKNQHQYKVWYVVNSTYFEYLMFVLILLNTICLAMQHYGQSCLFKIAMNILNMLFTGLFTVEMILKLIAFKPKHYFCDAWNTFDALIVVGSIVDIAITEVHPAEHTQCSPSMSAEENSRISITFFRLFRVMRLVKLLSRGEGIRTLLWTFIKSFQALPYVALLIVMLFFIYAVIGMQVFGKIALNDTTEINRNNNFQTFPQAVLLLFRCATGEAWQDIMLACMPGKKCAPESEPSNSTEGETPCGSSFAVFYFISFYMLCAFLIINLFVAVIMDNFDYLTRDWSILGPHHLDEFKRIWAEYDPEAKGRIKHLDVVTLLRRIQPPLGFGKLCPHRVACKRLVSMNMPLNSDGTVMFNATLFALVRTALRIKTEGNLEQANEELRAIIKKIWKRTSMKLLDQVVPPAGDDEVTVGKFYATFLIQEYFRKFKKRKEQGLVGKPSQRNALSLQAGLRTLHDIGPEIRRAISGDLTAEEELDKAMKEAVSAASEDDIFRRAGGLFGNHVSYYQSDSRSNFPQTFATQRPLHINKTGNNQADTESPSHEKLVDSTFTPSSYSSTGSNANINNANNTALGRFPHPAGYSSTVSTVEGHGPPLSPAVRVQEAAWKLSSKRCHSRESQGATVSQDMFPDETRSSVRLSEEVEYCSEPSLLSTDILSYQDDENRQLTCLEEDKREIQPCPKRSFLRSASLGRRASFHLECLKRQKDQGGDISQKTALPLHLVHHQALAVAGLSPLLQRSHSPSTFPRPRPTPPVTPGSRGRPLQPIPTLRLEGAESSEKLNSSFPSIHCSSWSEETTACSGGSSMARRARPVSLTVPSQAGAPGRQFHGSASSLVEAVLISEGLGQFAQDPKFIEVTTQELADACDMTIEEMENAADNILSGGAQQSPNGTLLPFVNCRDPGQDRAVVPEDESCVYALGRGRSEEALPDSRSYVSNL

Mu-type opioid receptor [10] = biological target: T1, Mu-type opioid receptor; assay: Partial agonist activity at human MOR expressed in HEK293T cells co-expressing Galpha-RLuc8:Gbeta:Ggamma-GFP2 assessed as Galpha-i/o activation measured after TRUPATH assay; format: functional, cell-based; details: filed as partial agonist
[11] = biological target: Mu-type opioid receptor (Mus musculus) (UniProt P42866); assay: Partial agonist activity at mouse MOR expressed in HEK293T cells assessed as Nb33 recruitment by BRET assay relative to control; format: functional, cell-based
Chain of Mu-type opioid receptor (Mus musculus) (P42866 whole entry): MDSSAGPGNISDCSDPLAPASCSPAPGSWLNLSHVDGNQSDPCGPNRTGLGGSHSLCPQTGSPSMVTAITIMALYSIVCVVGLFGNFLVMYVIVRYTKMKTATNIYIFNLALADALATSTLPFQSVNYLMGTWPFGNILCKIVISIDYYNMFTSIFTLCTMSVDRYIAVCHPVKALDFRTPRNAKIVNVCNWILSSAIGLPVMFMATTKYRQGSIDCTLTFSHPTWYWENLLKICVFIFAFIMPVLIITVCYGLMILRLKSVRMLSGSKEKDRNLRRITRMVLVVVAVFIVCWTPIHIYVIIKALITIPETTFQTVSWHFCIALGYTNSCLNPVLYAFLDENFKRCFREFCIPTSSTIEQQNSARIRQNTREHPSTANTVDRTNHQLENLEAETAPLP
In short: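 HEK293T cells transfected with murine MOR-NanoLuc (1 μg) and Nb33-Venus (4 μg) using PEI and used 48 h later. Cells in PBS given coelenterazine H (5 μM), ligand added at 5 min, BRET read 10 min later. Three-parameter fit; ≥3 independent trials in triplicate.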

[12] = HTLA230, filed as partial agonist

T1 sequence (P35372 whole entry): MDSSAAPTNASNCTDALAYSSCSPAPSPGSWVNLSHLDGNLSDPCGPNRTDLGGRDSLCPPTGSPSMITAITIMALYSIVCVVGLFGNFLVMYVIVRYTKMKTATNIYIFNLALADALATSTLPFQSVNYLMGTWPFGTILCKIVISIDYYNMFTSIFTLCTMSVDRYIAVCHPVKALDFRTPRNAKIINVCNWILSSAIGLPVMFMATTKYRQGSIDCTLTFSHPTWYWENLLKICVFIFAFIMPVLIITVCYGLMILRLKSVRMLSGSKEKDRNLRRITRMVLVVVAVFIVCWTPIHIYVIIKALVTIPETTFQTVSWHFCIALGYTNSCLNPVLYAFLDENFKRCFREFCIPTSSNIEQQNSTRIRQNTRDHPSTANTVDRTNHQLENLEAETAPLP

Structure (SMILES)	EC50 (Mu-type opioid receptor [1]) [µM]	Emax (Mu-type opioid receptor [2]; filed as agonist) [%]	Emax (Mu-type opioid receptor [3]; HTLA230) [%]	further results
CC[C@@H]1CN2CC[C@@]3(O)C(=Nc4ccc(C)c(OC)c43)[C@@H]2C[C@@H]1/C(=C\OC)C(=O)OC	0.0303	9.58	< 20	
CC[C@@H]1CN2CC[C@@]3(O)C(=Nc4cccc(C)c43)[C@@H]2C[C@@H]1/C(=C\OC)C(=O)OC	0.00525			Emax (Mu-type opioid receptor [2]; filed as partial agonist): 108%; EC50 (Mu-type opioid receptor [4]): 10.4 µM; Emax (Mu-type opioid receptor [3]; [12]): 110%; Emax (Mu-type opioid receptor [5]): 31%; Emax (Mu-type opioid receptor [6]): < 20%; Emax (Mu-type opioid receptor [7]): 60%; Activity [8]: Active; Activity [9]: Active; Activity (Mu-type opioid receptor [10]): Active; Emax [11]: 20%
CC[C@@H]1CN2CC[C@@]3(O)C(=Nc4c(C)ccc(OC)c43)[C@@H]2C[C@@H]1/C(=C\OC)C(=O)OC	0.0112	69.3	< 20	
CC[C@@H]1CN2CC[C@@]3(O)C(=Nc4ccc(-c5ccccc5)c(OC)c43)[C@@H]2C[C@@H]1/C(=C\OC)C(=O)OC	0.104	88.7	< 20	
CC[C@@H]1CN2CC[C@@]3(O)C(=Nc4c(-c5ccccc5)ccc(OC)c43)[C@@H]2C[C@@H]1/C(=C\OC)C(=O)OC	17.5		< 20	Emax (Mu-type opioid receptor [2]): < 20%
CC[C@@H]1CN2CC[C@@]3(O)C(=Nc4cccc(-c5ccccc5)c43)[C@@H]2C[C@@H]1/C(=C\OC)C(=O)OC	0.0362			Emax (Mu-type opioid receptor [2]; filed as partial agonist): 108%; EC50 (Mu-type opioid receptor [4]): 19.2 µM; Emax (Mu-type opioid receptor [3]; [12]): 283%; Emax (Mu-type opioid receptor [5]): 31%; Emax (Mu-type opioid receptor [6]): < 20%; Emax (Mu-type opioid receptor [7]): 60%; Activity [8]: Active; Activity [9]: Active; Activity (Mu-type opioid receptor [10]): Active; Emax [11]: 20%
CC[C@@H]1CN2CCc3c([nH]c4ccc(C)c(OC)c34)[C@@H]2C[C@@H]1/C(=C\OC)C(=O)OC	0.37	96.5	< 20	
CC[C@@H]1CN2CCc3c([nH]c4cccc(-c5ccoc5)c34)[C@@H]2C[C@@H]1/C(=C\OC)C(=O)OC	0.0937	70.2	< 20	
CC[C@@H]1CN2CCc3c([nH]c4cccc(OC)c34)[C@@H]2C[C@@H]1/C(=C\OC)C(=O)OC		84.7	< 20	
CC[C@@H]1CN2CC[C@@]3(O)C(=Nc4cccc(OC)c43)[C@@H]2C[C@@H]1/C(=C\OC)C(=O)OC		95.5	< 20	
